Laboratory results taken from ChEMBL document CHEMBL1141702 (Bioorg Med Chem Lett, 2008).
pKi: −log10 of the molar value.

Tests used:
[1] = molecular target: Sodium-dependent dopamine transporter (Rattus norvegicus, UniProt P23977); assay: Displacement of [3H]WIN-35428 from DAT in rat striatum membrane; type: cell membranes
[2] = molecular target: Sodium-dependent serotonin transporter (Rattus norvegicus, UniProt P31652); assay: Displacement of [3H]citalopram from SERT in rat brain stem membrane; type: cell membranes
In short: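 [³H]Citalopram binding in previously frozen rat brain stem, buffer 50 mM Tris, 5 mM KCl, 120 mM NaCl. Incubation 60 min at 25 °C. Ki values derived from competition binding.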

[3] = molecular target: Sigma non-opioid intracellular receptor 1 (Cavia porcellus, UniProt Q60492); assay: Displacement of [3H](+)-pentazocine from sigma 1 receptor in guinea pig brain membrane; type: cell membranes
In short: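 Tissue was previously frozen guinea pig brain minus cerebellum, incubated 120 min at 25 °C. Ki values derived from competition binding.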

[4] = Selectivity ratio of Ki for rat brain stem SERT to Ki for guinea pig brain sigma 1 receptor
Rattus norvegicus [5] = species on record: Rattus norvegicus; assay: Selectivity ratio of Ki for rat brain stem SERT to Ki for rat striatum DAT; type: tissue-based
Transporter = Transporter (Rattus norvegicus, UniProt Q63380); assay: Displacement of [3H]nisoxetine from NET in rat frontal cortex membrane; type: cell membranes
In short: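 Assay used previously frozen rat frontal cortex with [³H]nisoxetine in 50 mM Tris, 5 mM KCl, 120 mM NaCl buffer. Incubated 180 min on ice. Ki values derived from competition binding.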

Rattus norvegicus [6] = species on record: Rattus norvegicus; assay: Selectivity ratio of Ki for rat brain stem SERT to Ki for rat frontal cortex NET; type: tissue-based

Chain of Sodium-dependent serotonin transporter (P31652 whole entry): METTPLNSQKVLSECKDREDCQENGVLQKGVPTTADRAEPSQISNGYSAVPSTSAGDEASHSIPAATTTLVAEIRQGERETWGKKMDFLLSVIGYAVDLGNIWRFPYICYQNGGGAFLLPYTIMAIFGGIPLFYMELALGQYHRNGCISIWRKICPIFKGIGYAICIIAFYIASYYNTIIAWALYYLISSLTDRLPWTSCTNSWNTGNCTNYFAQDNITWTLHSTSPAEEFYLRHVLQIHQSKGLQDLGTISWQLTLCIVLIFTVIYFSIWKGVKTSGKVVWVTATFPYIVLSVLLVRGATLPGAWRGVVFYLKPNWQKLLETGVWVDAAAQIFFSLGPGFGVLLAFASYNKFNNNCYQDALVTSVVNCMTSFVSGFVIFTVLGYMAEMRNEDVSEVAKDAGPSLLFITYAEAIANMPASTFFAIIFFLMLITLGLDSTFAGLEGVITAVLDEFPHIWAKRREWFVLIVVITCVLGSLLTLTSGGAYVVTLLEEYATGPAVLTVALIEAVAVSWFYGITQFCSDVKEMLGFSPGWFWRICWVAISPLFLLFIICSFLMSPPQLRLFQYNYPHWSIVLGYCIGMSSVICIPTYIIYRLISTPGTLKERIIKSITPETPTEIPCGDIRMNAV
Chain of Sigma non-opioid intracellular receptor 1 (Q60492 whole entry): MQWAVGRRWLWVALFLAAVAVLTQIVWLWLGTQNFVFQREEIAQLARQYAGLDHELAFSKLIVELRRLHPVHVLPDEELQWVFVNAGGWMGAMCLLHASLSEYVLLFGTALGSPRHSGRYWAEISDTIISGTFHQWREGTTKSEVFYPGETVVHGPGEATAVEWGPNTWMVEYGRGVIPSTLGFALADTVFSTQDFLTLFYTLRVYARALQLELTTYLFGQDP
Chain of Transporter (Q63380 whole entry): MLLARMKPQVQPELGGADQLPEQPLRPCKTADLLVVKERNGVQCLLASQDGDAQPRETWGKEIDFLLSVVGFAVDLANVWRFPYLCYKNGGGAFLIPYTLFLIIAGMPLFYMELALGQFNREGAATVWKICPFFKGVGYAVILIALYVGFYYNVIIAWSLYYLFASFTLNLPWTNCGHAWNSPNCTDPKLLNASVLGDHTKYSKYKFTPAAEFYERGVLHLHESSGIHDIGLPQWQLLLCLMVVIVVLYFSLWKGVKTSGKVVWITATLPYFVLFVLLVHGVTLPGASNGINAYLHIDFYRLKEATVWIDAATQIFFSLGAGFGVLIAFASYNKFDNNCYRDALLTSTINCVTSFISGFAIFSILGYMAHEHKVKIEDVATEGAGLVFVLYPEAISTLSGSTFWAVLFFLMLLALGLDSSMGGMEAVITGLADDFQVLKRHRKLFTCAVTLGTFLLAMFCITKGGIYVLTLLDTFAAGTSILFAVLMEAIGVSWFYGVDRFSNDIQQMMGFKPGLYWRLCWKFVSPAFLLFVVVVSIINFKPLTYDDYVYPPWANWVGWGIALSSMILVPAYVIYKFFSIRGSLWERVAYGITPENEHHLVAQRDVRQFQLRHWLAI
Chain of Sodium-dependent dopamine transporter (P23977 whole entry): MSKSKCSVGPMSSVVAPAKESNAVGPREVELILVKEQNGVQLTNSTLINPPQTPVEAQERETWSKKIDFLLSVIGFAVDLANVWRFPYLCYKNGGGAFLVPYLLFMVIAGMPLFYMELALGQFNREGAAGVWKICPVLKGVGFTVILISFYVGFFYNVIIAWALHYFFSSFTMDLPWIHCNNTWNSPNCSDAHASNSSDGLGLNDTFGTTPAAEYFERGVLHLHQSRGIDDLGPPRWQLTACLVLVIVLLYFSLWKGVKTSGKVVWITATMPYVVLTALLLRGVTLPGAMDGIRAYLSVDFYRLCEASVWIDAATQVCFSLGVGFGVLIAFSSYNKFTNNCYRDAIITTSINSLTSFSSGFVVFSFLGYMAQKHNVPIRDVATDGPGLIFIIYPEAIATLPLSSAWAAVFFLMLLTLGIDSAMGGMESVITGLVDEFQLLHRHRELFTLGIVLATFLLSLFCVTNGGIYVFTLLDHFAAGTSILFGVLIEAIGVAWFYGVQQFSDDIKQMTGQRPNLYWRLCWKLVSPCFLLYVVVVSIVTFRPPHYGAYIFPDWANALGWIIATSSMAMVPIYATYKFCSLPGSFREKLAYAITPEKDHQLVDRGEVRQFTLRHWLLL

Compound | pKi [1] | pKi [2] | pKi [3] | Ratio Ki [4] | Ratio Ki (Rattus norvegicus [5]) | pKi (Transporter) | Ratio Ki (Rattus norvegicus [6])
O=C(CCc1ccccc1)OC(CCN1CCN(CCCN(c2ccc(F)cc2)c2ccc(F)cc2)CC1)c1ccccc1 (stereo not given) | 7.44 | 5.89 | 6.63 | – | – | – | –
CCC(=O)O[C@@H](Cc1ccccc1)CN1CCN(CCCN(c2ccc(F)cc2)c2ccc(F)cc2)CC1 | 7.82 | 5.98 | 7.09 | – | – | – | –
O=C(Cc1ccccc1)OC(CCN1CCN(CCCN(c2ccc(F)cc2)c2ccc(F)cc2)CC1)c1ccccc1 (stereo not given) | 7.83 | 5.91 | 6.87 | 9 | 83 | 5.56 | 184
Fc1ccc(C(OCCN2CCN(CCCc3ccccc3)CC2)c2ccc(F)cc2)cc1 [VANOXERINE] | – | – | 7.29 | – | – | – | –
OC(CCN1CCN(CCCN(c2ccc(F)cc2)c2ccc(F)cc2)CC1)c1ccccc1 (racemic) | 8.46 | – | – | – | – | – | –
CC(=O)O[C@@H](Cc1ccccc1)CN1CCN(CCCN(c2ccc(F)cc2)c2ccc(F)cc2)CC1 | 7.66 | 6.08 | 7.12 | – | – | – | –
CCCN(CCC)CCc1ccc(OC)c(OCCc2ccccc2)c1 | 5.44 | < 5.00 | – | – | – | – | –
C=CC(=O)OC(CCN1CCN(CCCN(c2ccc(F)cc2)c2ccc(F)cc2)CC1)c1ccccc1 (stereo not given) | 8.17 | 6.50 | 7.06 | – | – | 5.71 | –
C[C@@H]1CN(CCCn2c3ccccc3c3ccccc32)C[C@H](C)N1 [RIMCAZOLE] | 7.01 | – | – | – | – | – | –
O[C@@H](Cc1ccccc1)CN1CCN(CCCN(c2ccc(F)cc2)c2ccc(F)cc2)CC1 | 8.76 | 6.11 | 7.55 | – | – | 6.12 | –
CCCC(=O)O[C@@H](Cc1ccccc1)CN1CCN(CCCN(c2ccc(F)cc2)c2ccc(F)cc2)CC1 | 7.47 | 5.77 | 6.53 | – | – | – | –
O[C@H](Cc1ccccc1)CN1CCN(CCCN(c2ccc(F)cc2)c2ccc(F)cc2)CC1 | 8.27 | 6.28 | 7.48 | – | – | 5.68 | –
O=C(Cc1ccccc1)O[C@@H](Cc1ccccc1)CN1CCN(CCCN(c2ccc(F)cc2)c2ccc(F)cc2)CC1 | 8.16 | 5.71 | 7.06 | 13 | 282 | 5.77 | 243
CC(=O)OC(CCN1CCN(CCCN(c2ccc(F)cc2)c2ccc(F)cc2)CC1)c1ccccc1 (stereo not given) | 8.37 | 6.69 | 7.25 | – | – | 6.00 | –
O=C(CCCc1ccccc1)OC(CCN1CCN(CCCN(c2ccc(F)cc2)c2ccc(F)cc2)CC1)c1ccccc1 (stereo not given) | 7.29 | 5.66 | 6.61 | – | – | < 5.00 | –
C=CC(=O)O[C@@H](Cc1ccccc1)CN1CCN(CCCN(c2ccc(F)cc2)c2ccc(F)cc2)CC1 | 8.49 | 6.18 | 7.34 | – | – | 6.09 | –
CC(C)C(=O)OC(CCN1CCN(CCCN(c2ccc(F)cc2)c2ccc(F)cc2)CC1)c1ccccc1 (stereo not given) | 8.03 | 6.27 | 7.05 | – | – | – | –
CCC(=O)OC(CCN1CCN(CCCN(c2ccc(F)cc2)c2ccc(F)cc2)CC1)c1ccccc1 (stereo not given) | 8.25 | 6.56 | 7.12 | 14 | 49 | 5.82 | 269
